{
  "source": "ChEMBL document CHEMBL3608288",
  "about": "“Novel Chalcone-Thiazole Hybrids as Potent Inhibitors of Drug Resistant Staphylococcus aureus” (ACS Med Chem Lett, 2015)",
  "key": {"[1]": {"test_system": "Staphylococcus aureus", "experiment": "Antibacterial activity against […] Staphylococcus aureus ATCC 29213 in neutropenic BALB/C mouse septicemia model assessed as reduction in bacterial burden in spleen at 15 mg/kg, ip administered twice at 3 hrs interval measured after 24 hrs", "format": "functional, organism-based", "how_it_was_run": "(§1)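 BALB/c mice were made neutropenic with cyclophosphamide (150 mg/kg) and then infected intraperitoneally with S. aureus ATCC 29213. From 3 h post-infection, compound was injected at 15 mg/kg twice, 3 h apart. At 24 h, spleen, kidney and liver were crushed and plated on TH plates for CFU. Data from three independent experiments were pooled; P by ANOVA on ranks.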"}, "[2]": {"test_system": "L929", "experiment": "Cytotoxicity against mouse L929 cells assessed as induction of morphological changes at 1 x MIC after 24 hrs by Giemsa staining-based phase contrast microscopic analysis", "format": "cell-based", "conditions": "l929, 24 h", "how_it_was_run": "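L929 fibroblasts were incubated with the compound for 24 h, then Giemsa-stained. Morphology was compared with untreated control cells under phase contrast microscopy for appearance, transparency and attachment to the well surface.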"}, "[3]": {"test_system": "Pseudomonas aeruginosa", "experiment": "Antibacterial activity against Pseudomonas aeruginosa ATCC BAA-427 after 16 hrs by microtiter broth dilution method", "format": "functional", "conditions": "ATCC BAA-427, 16 h"}, "[4]": {"test_system": "Candida albicans", "experiment": "Antifungal activity against Candida albicans after 16 hrs by microtiter broth dilution method", "format": "functional"}, "[5]": {"experiment": "Hemolytic activity in human RBC at 100 ug/ml after 1 hr", "conditions": "erythrocyte"}, "[6]": {"test_system": "L929", "experiment": "Cytotoxicity against mouse L929 cells assessed as cell viability at <= MIC by MTT assay", "format": "cell-based", "how_it_was_run": "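Mouse fibroblast L929 cells were exposed to the compound. Viability was read by MTT conversion to blue formazan, measured at 550 nm.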"}, "[7]": {"test_system": "Staphylococcus aureus", "experiment": "Antibacterial activity against methicillin/gentamicin-resistant Staphylococcus aureus ATCC 33592 after 16 hrs by microtiter broth dilution method", "format": "functional", "conditions": "ATCC 33592, 16 h"}, "[8]": {"test_system": "Sporothrix schenckii", "experiment": "Antifungal activity against Sporothrix schenckii after 16 hrs by microtiter broth dilution method", "format": "functional"}, "[9]": {"test_system": "Aspergillus fumigatus", "experiment": "Antifungal activity against Aspergillus fumigatus after 16 hrs by microtiter broth dilution method", "format": "functional"}, "[10]": {"test_system": "Escherichia coli", "experiment": "Antibacterial activity against Escherichia coli ATCC 9637 after 16 hrs by microtiter broth dilution method", "format": "functional", "conditions": "W"}, "[11]": {"test_system": "Staphylococcus aureus", "experiment": "Antibacterial activity against methicillin-resistant Staphylococcus aureus ATCC 700699 after 16 hrs by microtiter broth dilution method", "format": "functional", "conditions": "ATCC 700699, 16 h"}, "[12]": {"test_system": "Staphylococcus aureus", "experiment": "Antibacterial activity against […] Staphylococcus aureus ATCC 29213 in neutropenic BALB/C mouse septicemia model assessed as reduction in bacterial burden in kidney at 15 mg/kg, ip administered twice at 3 hrs interval measured after 24 hrs", "format": "functional, organism-based", "how_it_was_run": "as §1"}, "[13]": {"test_system": "Staphylococcus aureus", "experiment": "Antibacterial activity against […] Staphylococcus aureus ATCC 29213 assessed as reduction in log10CFU measured at 24 hrs", "format": "functional, organism-based", "how_it_was_run": "(§2)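 Aliquots were taken at regular time points and plated for CFU counts. Reduction in log10 CFU was taken against a no-drug control.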"}, "[14]": {"test_system": "Klebsiella pneumoniae", "experiment": "Antibacterial activity against Klebsiella pneumoniae ATCC 27736 after 16 hrs by microtiter broth dilution method", "format": "functional", "conditions": "ATCC 27736, 16 h"}, "[15]": {"test_system": "Staphylococcus aureus", "experiment": "Antibacterial activity against Staphylococcus aureus ATCC 25923 after 16 hrs by microtiter broth dilution method", "format": "functional", "conditions": "ATCC 25923, 16 h"}, "[16]": {"test_system": "Candida parapsilosis", "experiment": "Antifungal activity against Candida parapsilosis ATCC 22019 after 16 hrs by microtiter broth dilution method", "format": "functional", "conditions": "Lodderomyces parapsilosis, ATCC 22019, 16 h"}, "[17]": {"test_system": "Staphylococcus aureus", "experiment": "Antibacterial activity against […] Staphylococcus aureus ATCC 29213 in neutropenic BALB/C mouse septicemia model assessed as reduction in bacterial burden in liver at 15 mg/kg, ip administered twice at 3 hrs interval measured after 24 hrs", "format": "functional, organism-based", "how_it_was_run": "as §1"}, "[18]": {"test_system": "Cryptococcus neoformans", "experiment": "Antifungal activity against Cryptococcus neoformans after 16 hrs by microtiter broth dilution method", "format": "functional"}, "[19]": {"test_system": "Staphylococcus aureus", "experiment": "Antibacterial activity against […] Staphylococcus aureus ATCC 29213 in neutropenic BALB/C mouse septicemia model assessed as increase in mouse survival at 15 mg/kg, ip administered twice at 3 hrs interval", "format": "functional, organism-based"}, "[20]": {"test_system": "Trichophyton mentagrophytes", "experiment": "Antifungal activity against Trichophyton mentagrophytes after 16 hrs by microtiter broth dilution method", "format": "functional"}, "[21]": {"test_system": "Staphylococcus aureus", "experiment": "Antibacterial activity against […] Staphylococcus aureus ATCC 29213 assessed as reduction in log10CFU at 1x MIC and 10x MIC measured at 24 hrs relative to control", "format": "functional", "how_it_was_run": "as §2"}, "[22]": {"test_system": "Staphylococcus aureus", "experiment": "Antibacterial activity against […] Staphylococcus aureus ATCC 29213 after 16 hrs by microtiter broth dilution method", "format": "functional", "conditions": "ATCC 29213, 16 h"}},
  "note": "Activity calls are given as the source filed them. The rule behind the calls is not given here.",
  "data": [
    {"smiles": "COc1ccc(-c2csc(/N=C/c3cc(/C=C/C(=O)c4ccc(C)cc4)cc(C(C)(C)C)c3O)n2)cc1OC", "values": [
      {"measurement": "Activity", "setting": "[1]", "result": "Active"},
      {"measurement": "Activity", "setting": "[2]", "result": "Non-toxic"},
      {"measurement": "MIC", "setting": "[3]", "result": "> 92.5", "unit": "µM"},
      {"measurement": "MIC", "setting": "[4]", "result": "> 92.5", "unit": "µM"},
      {"measurement": "Activity", "setting": "[5]", "result": "Non-toxic"},
      {"measurement": "Activity", "setting": "[6]", "result": "Non-toxic"},
      {"measurement": "MIC", "setting": "[7]", "result": 1.4, "unit": "µM"},
      {"measurement": "MIC", "setting": "[8]", "result": "> 92.5", "unit": "µM"},
      {"measurement": "MIC", "setting": "[9]", "result": "> 92.5", "unit": "µM"},
      {"measurement": "MIC", "setting": "[10]", "result": "> 92.5", "unit": "µM"},
      {"measurement": "MIC", "setting": "[11]", "result": 11.6, "unit": "µM"},
      {"measurement": "Activity", "setting": "[12]", "result": "inactive"},
      {"measurement": "Activity", "setting": "[13]", "result": "Dose-dependent effect"},
      {"measurement": "MIC", "setting": "[14]", "result": "> 92.5", "unit": "µM"},
      {"measurement": "MIC", "setting": "[15]", "result": 5.8, "unit": "µM"},
      {"measurement": "MIC", "setting": "[16]", "result": "> 92.5", "unit": "µM"},
      {"measurement": "Activity", "setting": "[17]", "result": "Active"},
      {"measurement": "MIC", "setting": "[18]", "result": "> 92.5", "unit": "µM"},
      {"measurement": "Activity", "setting": "[19]", "result": "Active"},
      {"measurement": "MIC", "setting": "[20]", "result": "> 92.5", "unit": "µM"},
      {"measurement": "Activity", "setting": "[21]", "result": 10, "unit": "log10CFU/ml"},
      {"measurement": "MIC", "setting": "[22]", "result": 5.8, "unit": "µM"}
    ]}
  ]
}
